Measurements: ChEMBL document CHEMBL4382295, “Enhanced Tumor Selectivity of 5-Fluorouracil Using a Reactive Oxygen Species-Activated Prodrug Approach” (ACS Med Chem Lett, 2019)
Activity calls are given as the source filed them. The rule behind the calls is not given here.

Legend:
[1] = tested on: MCF7; assay: Induction of DNA damage in human MCF7 cells assessed as increase in gammaH2AX level after 48 hrs by DAPI staining based immunofluorescence assay; format: functional, cell-based
Outline: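 MCF7 cells treated 48 h at the indicated concentrations. γH2AX formation, a marker of DNA double-strand breaks, visualized by immunofluorescence.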

[2] = tested on: MCF7; assay: Antiproliferative activity against human MCF7 cells assessed as reduction in cell viability at 1 to 100 uM after 48 to 72 hrs by CCK8 assay; format: functional, cell-based
Outline: (§1)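 Breast cancer MCF7 cells and normal MEC1 cells treated at a range of concentrations, concentrations up to 100 μM. Cell viability then measured. Mean ± SD, n = 4.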

[3] = tested on: MCF7; assay: Induction of apoptosis in human MCF7 cells assessed as increase in cleaved PARP1 level up to 100 uM after 48 hrs by Western blot analysis; format: functional, cell-based
Outline: (§2)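 MCF7 cells treated 48 h at the indicated concentrations, with vehicle-treated cells as control. Lysates immunoblotted for PARP1 and caspase 3 and their cleaved forms (CL-PARP1, CL-caspase 3).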

[4] = tested on: MCF7; assay: Induction of apoptosis in human MCF7 cells assessed as increase in cleaved caspase-3 level up to 100 uM after 48 hrs by Western blot analysis; format: functional, cell-based; outline: as §2
[5] = Acute toxicity in C57BL/6J mouse assessed as death at 100 mg/kg, ip administered every other day for 12 days; format: organism-based; details: in vivo, 288 h
[6] = Acute toxicity in C57BL/6J mouse assessed as decrease in body weight at 100 mg/kg, ip administered every other day for 12 days; format: organism-based; details: in vivo, 288 h
[7] = tested on: NCI-H522; assay: Antiproliferative activity against human NCI-H522 cells assessed as growth inhibition at 50 uM after 48 hrs by sulforhodamine B assay relative to control; format: functional; details: NCI-H522, 48 h, read-out: GI
Outline: (§3)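 NCI cell-line screen (protocol per DTP/NCI). Cells exposed to a single concentration of 50 μM for 48 h, then percent growth inhibition determined.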

[8] = tested on: MDA-MB-435; assay: Antiproliferative activity against human MDA-MB-435 cells assessed as growth inhibition at 50 uM after 48 hrs by sulforhodamine B assay relative to control; format: functional; details: MDA-MB-435, 48 h, read-out: GI; outline: as §3
[9] = tested on: OVCAR-3; assay: Antiproliferative activity against human OVCAR3 cells assessed as growth inhibition at 50 uM after 48 hrs by sulforhodamine B assay relative to control; format: functional; details: OVCAR-3, 48 h, read-out: GI; outline: as §3
[10] = tested on: MCF7; assay: Antiproliferative activity against human MCF7 cells assessed as growth inhibition at 50 uM after 48 hrs by sulforhodamine B assay relative to control; format: functional; details: MCF7, 48 h, read-out: GI; outline: as §3
[11] = tested on: MDA-MB-468; assay: Antiproliferative activity against human MDA-MB-468 cells assessed as growth inhibition at 50 uM after 48 hrs by sulforhodamine B assay relative to control; format: functional; details: MDA-MB-468, 48 h, read-out: GI; outline: as §3
[12] = Cytotoxicity against human MEC1 cells assessed as cell viability at 1 to 100 uM after 48 to 72 hrs by CCK8 assay relative to control; format: cell-based; details: read-out: Activity; outline: as §1
[13] = Acute toxicity in C57BL/6J mouse assessed as death at 100 mg/kg, ip administered every other day for 15 days measured during compound dosing; format: organism-based; details: in vivo, 360 h
Outline: (§4)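 Wild-type male C57BL/6 mice, randomized into three groups of seven (21 total): vehicle (5% DMSO and 15% polyethylene glycol in saline) or 100 mg/kg test article. Dosed ip every other day for 15 days. Survival, body weight, eating, drinking and activity were recorded throughout treatment.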

[14] = Acute toxicity in C57BL/6J mouse assessed as abnormality in eating at 100 mg/kg, ip administered every other day for 15 days measured during compound dosing; format: organism-based; details: in vivo, 360 h; outline: as §4
[15] = Acute toxicity in C57BL/6J mouse assessed as abnormality in drinking at 100 mg/kg, ip administered every other day for 15 days measured during compound dosing; format: organism-based; details: in vivo, 360 h; outline: as §4
[16] = Acute toxicity in C57BL/6J mouse assessed as effect on normal activity at 100 mg/kg, ip administered every other day for 15 days measured during compound dosing; format: organism-based; details: in vivo, 360 h; outline: as §4
[17] = Acute toxicity in C57BL/6J mouse assessed as decrease in body weight at 100 mg/kg, ip administered every other day for 15 days measured during compound dosing; format: organism-based; details: in vivo, 360 h; outline: as §4
[18] = tested on: MCF7; assay: Antiproliferative activity against human MCF7 cells assessed as reduction in cell viability at 50 to 100 uM after 48 hrs in presence of ROS scavenger NAC by MTT assay

In the case of `O=c1[nH]cc(F)c(=O)[nH]1` [FLUOROURACIL], the Activity [1] is reported as “Active”, the Activity [2] is reported as “Active” and the Activity [3] is reported as “Active”. For the same compound, the Activity [4] was “Active”, the Activity [5] was “Toxic” and the Activity [6] was “Toxic”.
With `CC1(C)OB(c2ccc(Cn3cc(F)c(=O)[nH]c3=O)cc2)OC1(C)C` the inhibition of growth at 50 µM [7] was 90%, the inhibition of growth at 50 µM [8] was 96% and the inhibition of growth at 50 µM [9] was 95%. For the same compound, the inhibition of growth at 50 µM [10] was 81%, the inhibition of growth at 50 µM [11] was 87% and the Activity [1] was “Active”. For the same compound, the Activity [2] was “Active”, the viability at up to 100 µM [12] was > 95% and the Activity [3] was “Active”. For the same compound, the Activity [4] was “Active”, the Activity [13] was “Non-Toxic” and the Activity [14] was “Non-Toxic”. For the same compound, the Activity [15] was “Non-Toxic”, the Activity [16] was “Non-Toxic” and the Activity [17] was “Non-Toxic”. The Activity [18] was “inactive”.
In the case of `O=c1[nH]c(=O)n(Cc2ccccc2)cc1F`, the Activity [2] is reported as “inactive”.
Work on `O=c1[nH]c(=O)n(Cc2ccc(B(O)O)cc2)cc1F` yielded an inhibition of growth at 50 µM [7] of 44%, an inhibition of growth at 50 µM [8] of 65% and an inhibition of growth at 50 µM [9] of 30%. The inhibition of growth at 50 µM [10] was 33%, the inhibition of growth at 50 µM [11] was 22% and the Activity [1] was “Active”. The Activity [2] was “Active”, the viability at up to 100 µM [12] was > 95% and the Activity [3] was “Active”. The Activity [4] was “Active” and the Activity [18] was “inactive”.
